Consider five molecules from ChEMBL document CHEMBL1131196, “Design and synthesis of hydrazinopeptides and their evaluation as human leukocyte elastase inhibitors” (J Med Chem, 1998).

Numbered stars: 1 amine (or outer) side, 2 acyl side, 3 side chain; on linkers, the order of the positions; unused ones are H or OH. Square brackets hold non-standard residues; d marks the D form. Peptide text beside a SMILES is read from it. * marks the point of attachment. X1 = O=C([C@H]1CCCN1N[*:1])[*:2]; Cbz = O=C(OCc1ccccc1)*; NHiPr = CC(C)N*

Series [1] has as its target T1, Neutrophil elastase (Homo sapiens) (UniProt P08246).
T1 sequence (whole entry): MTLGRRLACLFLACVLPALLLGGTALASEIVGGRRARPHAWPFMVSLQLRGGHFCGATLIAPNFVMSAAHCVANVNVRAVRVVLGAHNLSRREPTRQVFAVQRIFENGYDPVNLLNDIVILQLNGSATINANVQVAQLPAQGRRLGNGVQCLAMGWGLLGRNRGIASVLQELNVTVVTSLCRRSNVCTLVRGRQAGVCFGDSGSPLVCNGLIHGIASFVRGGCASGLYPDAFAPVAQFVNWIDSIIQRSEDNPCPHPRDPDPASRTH
As to the kind of experiment: (§1) Kinetic parameter was calculated by Michaelis equation catalyzed by Leukocyte elastase at 25 degree C and pH 8. A digest of the protocol:
(§2)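 HLE at 200 nM, in 0.05 M Hepes pH 8.0 with 10% v/v DMSO and no NaCl, at 25 °C. Hydrolysis was read either by absorbance at 250 nm (substrate 5–50 µM) or by C8 reverse-phase HPLC (substrate 5–20 µM). For HPLC, products at 2–5 min were quantified against a Z-Ala-Ala-Pro-Val calibration. kcat and Km came from least-squares Michaelis fits. For HPLC, kcat/Km came from the linearized rate below Km.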

A short description of series [2]: The catalytic efficiency is the ratio of kcat to that of Km. The essentials: as §2
For a further series, the target named is T2, Neutrophil elastase (Homo sapiens, UniProt P08246).
T2 sequence (P08246 whole entry): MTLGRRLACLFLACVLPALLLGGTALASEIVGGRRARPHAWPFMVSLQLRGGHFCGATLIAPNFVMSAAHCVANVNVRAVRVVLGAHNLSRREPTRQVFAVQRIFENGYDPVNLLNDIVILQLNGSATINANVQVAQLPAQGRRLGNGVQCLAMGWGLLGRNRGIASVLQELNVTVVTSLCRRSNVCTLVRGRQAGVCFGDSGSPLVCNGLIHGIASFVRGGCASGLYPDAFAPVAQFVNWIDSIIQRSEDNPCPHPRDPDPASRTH
Put plainly: Inhibition constant of compound measured toward human leukocyte elastase (HLE) at pH 8 and 25 degree C. A digest of the protocol:
(§3)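 Chromogenic p-nitroanilide substrates, with MeO-Suc-Ala-Ala-Pro-Val-pNA for HLE. Enzymes were HLE 20 nM or PPE 22 nM, with inhibitors at 25–300 µM. Assays ran in 0.05 M Hepes pH 8.0 with 10% v/v DMSO at 25 °C, monitoring p-nitroaniline release continuously at 405 nm. Initial rates were fit to competitive inhibition. Ki came from a linear plot of Km(app)/Vm vs [I]; reversibility was checked by buffer exchange.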

The target in a further series is Pancreatic elastase (Sus scrofa, UniProt P08419+P00772). As to the kind of experiment: Inhibition constant of compound measured toward porcine Pancreatic elastase at pH 8 and 25 degree C. Format: protein assay. The essentials: as §3
Substrate in series [3]: CC(C)NC(=O)[C@H](C)NC(=O)[C@H](C)NC(=O)[C@@H](NC(=O)[C@H]1CCCN1C(=O)[C@H](C)NC(=O)[C@H](C)NC(=O)OCc1ccccc1)C(C)C
Described as §1. A digest of the protocol: as §2

Substrate in series [4]: CC(C)NC(=O)[C@H](C)NC(=O)[C@H](C)NNC(=O)[C@@H](NC(=O)[C@H]1CCCN1C(=O)[C@H](C)NC(=O)[C@H](C)NC(=O)OCc1ccccc1)C(C)C
The description is as §1. A digest of the protocol:
as §2

On to `CC(C)NC(=O)[C@H](C)NC(=O)[C@H](C)NC(=O)[C@@H](NC(=O)[C@H]1CCCN1C(=O)[C@H](C)NC(=O)[C@H](C)NC(=O)OCc1ccccc1)C(C)C`, for which the k cat in series [1] was 0.88 s⁻¹. Also, the k cat/Km in series [2] was 6780 M⁻¹ s⁻¹.
Taken in the same sequence, the figures for `CC(C)NC(=O)[C@H](C)NC(=O)[C@H](C)NNC(=O)[C@@H](NC(=O)[C@H]1CCCN1C(=O)[C@H](C)NC(=O)[C@H](C)NC(=O)OCc1ccccc1)C(C)C` were 2.24 s⁻¹ and 3150 M⁻¹ s⁻¹.
By Ki is commonly meant the dissociation constant of the complex between target and ligand, obtained from inhibition or displacement. Lower therefore signals tighter binding. For `CC(C)NC(=O)[C@H](C)NC(=O)[C@H](C)NC(=O)[C@@H](NNC(=O)[C@H]1CCCN1C(=O)[C@H](C)NC(=O)[C@H](C)NC(=O)OCc1ccccc1)C(C)C`, the inhibition constant (Ki) at Neutrophil elastase was 595 µM; at Pancreatic elastase it was 397 µM.
Regarding `CC(C)NC(=O)[C@H](C)NC(=O)[C@H](C)NC(=O)[C@@H](NC(=O)[C@H]1CCCN1NC(=O)[C@H](C)NC(=O)[C@H](C)NC(=O)OCc1ccccc1)C(C)C` (Cbz-AA[X1]VAA-NHiPr), the Ki at Neutrophil elastase is 65 µM; at Pancreatic elastase, 146 µM.

B1: Neutrophil elastase (Homo sapiens), P08246 (protein)
chain: MTLGRRLACLFLACVLPALLLGGTALASEIVGGRRARPHAWPFMVSLQLRGGHFCGATLIAPNFVMSAAHCVANVNVRAVRVVLGAHNLSRREPTRQVFAVQRIFENGYDPVNLLNDIVILQLNGSATINANVQVAQLPAQGRRLGNGVQCLAMGWGLLGRNRGIASVLQELNVTVVTSLCRRSNVCTLVRGRQAGVCFGDSGSPLVCNGLIHGIASFVRGGCASGLYPDAFAPVAQFVNWIDSIIQRSEDNPCPHPRDPDPASRTH
By Km is commonly meant the substrate concentration at which the rate is half of its maximum. B1: the Michaelis-Menten constant (Km) in series [3] was 131 µM; in series [4], 712 µM.
